Measured values reported in ChEMBL document CHEMBL1153308 (Bioorg Med Chem Lett, 2009).

What was measured:
[1] = target: T1, Replicase polyprotein 1ab (Severe acute respiratory syndrome-related coronavirus, UniProt P0C6X7); assay: Inhibition of ATPase activity of SCV helicase assessed as phosphate release by colorimetric assay
Summary of the method: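 Purified SCV NTPase/helicase (400 nM in 50 mM Tris/HCl pH 6.6) preincubated with compounds for 5 min at rt. Stopped with malachite green/molybdate reagent in 1 M HCl. A620 read after 5 min, with phosphate from a standard curve.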

[2] = Inhibition of HCV RNA dependent RNA polymerase; parameters: species or system Hepacivirus hominis
[3] = target: T1, Replicase polyprotein 1ab; assay: Inhibition of SCV helicase assessed as duplex-DNA unwinding by FRET based assay
Summary of the method: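 Substrate was 25-bp dsDNA with a 20-dT 5′-overhang. SCV helicase (150 nM in 20 mM HEPES pH 7.4) preincubated with compounds for 5 min at rt. Started with 5X reaction solution (5 mM MgCl2, 45 mM ATP, 25 mM DTT, 100 nM dsDNA substrate as 5X concentrations), then 2 min at 37 °C. Stopped with EDTA plus unmodified trap oligomer, with FRET read-out.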

| Structure (SMILES) | IC50 [1] [µM] | IC50 [2] [µM] | IC50 [3] [µM] |
| --- | --- | --- | --- |
| O=C(O)/C(O)=C/C(=O)c1ccc(OCc2ccccc2)cc1 | 41.3 | 0.96 | 39.9 |
| O=C(O)/C(O)=C/C(=O)c1cccc(OCc2ccccc2)c1 | > 50 | 0.96 | > 50 |
| O=C(O)/C(O)=C/C(=O)c1ccccc1OCc1ccccc1 | > 50 | 0.96 | > 50 |
| O=C(O)/C(O)=C/C(=O)c1ccccc1OCc1ccc(Cl)cc1 | > 50 | 0.96 | 28.7 |
| O=C(O)/C(O)=C/C(=O)c1ccc(OCc2ccc(Cl)cc2)cc1 | > 50 | 0.96 | > 50 |
| O=C(O)/C(O)=C/C(=O)c1cccc(NCc2ccccc2)c1 | > 50 | 0.96 | 5.4 |
| O=C(O)/C(O)=C/C(=O)c1cccc(OCc2ccc(Cl)cc2)c1 | 24.4 | 0.96 | 13.6 |
| O=C(O)/C(O)=C/C(=O)c1cccc(NCc2ccc(Cl)cc2)c1 | > 50 | 0.96 | 11 |
